Laboratory results from PubChem BioAssay.
Active and inactive are the calls of the source.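 The calls were made as follows, unless noted: active = NADPH fluorescence slope more negative than the mean of all samples by about 3 SD, 99.7% confidence; inactive = the rest.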

What was measured:
[1] = inhibitors of TNFa-induced NFkB p65 translocation, primary screen, imaging, HUVEC, MLSMR starter and 10KST1 sets (AID 438;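 active = inhibition above 20% together with a positive visual image hit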;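 also: compound added about 3h40 before a 20 min TNFalpha stimulation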;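 as to inhibition: signal is the nuclear over cytoplasmic p65 intensity ratio per well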); conditions: HUVEC TNFa-induced p65 nuclear translocation; cell count: measured here: nuclei count (cytotoxicity indicator), at 2.08 µM; inhibition: at 2 µM, stronger effect = higher value, 0% TNFa-plus-vehicle, 100% no-TNFa wells
[2] = inhibitors of mutant huntingtin aggregation, primary screen, imaging, exon1htt(103Q)mCFP cells, high-content imaging (AID 483;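 active = visual image review flags a hit and inhibition of aggregation exceeds 20%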;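 also: compound exposure lasted 3 days before fixation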;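 as to nuclei count: percent of the per-plate median nuclei count of sample wells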); conditions: exon1htt(103Q)mCFP cell line, aggregate imaging, at 2 µM; inhibition of aggregation: stronger effect = higher value; nuclei count: measured here: cell count, toxicity
[3] = inhibitors of E-selectin induction by TNFa, primary screen, imaging, HUVEC, immunofluorescence, MLSMR starter and 10KST1 sets (AID 487;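 active = visually confirmed hit in the image check and inhibition above 20%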;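 as to inhibition: signal is fraction of cell area covered by stained E-selectin grains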;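 as to nuclei count: 100% = median nuclei count of all wells on the same plate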); conditions: HUVEC TNFalpha-induced E-selectin immunofluorescence imaging, at 2 µM; inhibition: stronger effect = higher value; nuclei count: measured here: cell number, toxicity
[4] = molecular target: Voltage-gated potassium channel subunit beta-2 (Rattus norvegicus) (UniProt P62483); experiment: KvBeta enzyme negative modulators, primary screen, biochemical, NADPH fluorescence (AID 622;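 active = fluorescence slope higher than the sample average by over 3 SD, cut at about -0.22 in these data, passing the limit was not always enough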;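 also: slope of raw intensity against log time taken from 70 to 1610 s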); conditions: recombinant KvBeta, 4-cyanobenzaldehyde reduction, at 10 µM, stronger effect = higher value
Sequence of Voltage-gated potassium channel subunit beta-2 (Rattus norvegicus) (P62483 whole entry, looked up): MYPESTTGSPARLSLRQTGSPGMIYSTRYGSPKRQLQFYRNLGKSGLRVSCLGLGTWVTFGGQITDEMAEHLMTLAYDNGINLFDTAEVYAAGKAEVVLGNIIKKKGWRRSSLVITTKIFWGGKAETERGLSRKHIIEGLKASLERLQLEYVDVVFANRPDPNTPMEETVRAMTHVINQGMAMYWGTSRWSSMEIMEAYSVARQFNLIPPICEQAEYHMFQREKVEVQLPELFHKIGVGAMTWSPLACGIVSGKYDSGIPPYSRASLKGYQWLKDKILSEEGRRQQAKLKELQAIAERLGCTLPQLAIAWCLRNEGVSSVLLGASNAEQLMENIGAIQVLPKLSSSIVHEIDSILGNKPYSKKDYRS

[5] = molecular target: Voltage-gated potassium channel subunit beta-2 (Rattus norvegicus) (UniProt P62483); experiment: KvBeta positive modulators, primary screen, biochemical, NADPH fluorescence (AID 623); conditions: Recombinant KvBeta, NADPH fluorescence decrease slope, 10 min; at 10 µM; stronger effect = lower value;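 also: fluorescence intensity change per second fitted from 20 to 320 s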
[6] = molecular target: Muscarinic acetylcholine receptor M4 (Homo sapiens) (UniProt P08173); experiment: compounds altering M4/GIRK thallium flux, either direction, primary screen, M4 allosteric agonist project, cell-based, HEK293 M4/GIRK, BTC-AM (AID 625;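 active = fluorescence slope after compound addition differing from the mean of all tested samples at 99.7% confidence, mostly higher but some lower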;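 also: thallium influx through GIRK channels coupled to M4 in HEK293 cells with BTC-AM dye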); conditions: at 10 µM, actives lie on both sides
Sequence of Muscarinic acetylcholine receptor M4 (Homo sapiens) (P08173 whole entry, looked up): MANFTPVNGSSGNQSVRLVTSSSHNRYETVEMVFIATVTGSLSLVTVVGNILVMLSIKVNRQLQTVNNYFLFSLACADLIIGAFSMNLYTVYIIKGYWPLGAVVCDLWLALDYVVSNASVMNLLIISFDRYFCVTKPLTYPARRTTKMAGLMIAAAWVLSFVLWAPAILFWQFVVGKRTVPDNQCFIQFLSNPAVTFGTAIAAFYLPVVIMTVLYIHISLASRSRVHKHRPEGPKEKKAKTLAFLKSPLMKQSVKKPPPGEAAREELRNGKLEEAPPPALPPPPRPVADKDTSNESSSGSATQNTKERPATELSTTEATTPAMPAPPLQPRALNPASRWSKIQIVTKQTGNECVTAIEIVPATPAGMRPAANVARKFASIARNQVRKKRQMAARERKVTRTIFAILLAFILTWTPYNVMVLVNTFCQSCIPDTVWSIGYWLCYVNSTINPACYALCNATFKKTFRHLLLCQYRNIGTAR
Outline: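 Material: HEK293 cells with M4 receptor and GIRK channels; Times: cells overnight at 37 °C, BTC-AM loading 1 h, reads 2 min total; Technique: kinetic BTC-AM fluorescence sampled at 1 Hz, 10 s pre-addition baseline; Read-out basis: slope over 15–24 s of trace normalized to starting intensity; Controls: carbachol positive, DMSO negative.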

[7] = inhibitors of Sendai virus-induced IRF3 signaling, primary screen, TLR/RLR signaling modifier project, cell-based, Sendai virus stimulus, luciferase, 10K MLSCN set (AID 602276;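 active = inhibition at or above 50% at 10 µM; inactive = inhibition below 50%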;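 also: firefly luciferase from ISG56 promoter only with Renilla not read in this screen; 0% = Sendai virus plus DMSO and 100% = medium plus DMSO without virus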); conditions: HEK293 RL24 IRF3 luciferase reporter, at 10 µM, stronger effect = higher value
[8] = inhibitors of poly I:C-induced TLR3 signaling, primary screen, cell-based, poly I:C stimulus, luciferase, 10K MLSCN set (AID 602277;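 active = inhibition of the reporter signal at or above 50%; inactive = inhibition below 50%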); conditions: HEK293-TLR3 RL24 IRF3 luciferase reporter, at 10 µM, stronger effect = higher value

Row | SMILES | cell count [1] | inhibition [1] | inhibition of aggregation [2] | nuclei count [2] [%] | inhibition [3] | nuclei count [3] [%] | fluorescence slope [4] | NADPH fluorescence slope [5] | fluorescence slope [6] | inhibition [7] | inhibition [8]
1 | Cc1cccc2cc(C#N)c(NCCNC(=O)NC3CCCCC3)nc12 | 463 | -5.1% (inactive) | -41% (inactive) | 85.8 | -40.3% (inactive) | 176 | -0.471 (inactive) | -0.000184 (inactive) | 0.00443 (inactive) | -2.87% (inactive) | 1.15% (inactive)
2 | COCC(=O)Nc1sc2c(c1C(=O)OC)CCC(C)C2 (centres undefined) | 421 | 5.5% (inactive) | -7.6% (inactive) | 94.2 | -127% (inactive) | 126 | -0.471 (inactive) | -3.9e-05 (inactive) | 0.00475 (inactive) | 16.5% (inactive) | -17% (inactive)
3 | CCC(C)OC(=O)n1ccc(C(=O)Nc2nccs2)n1 (centres undefined) | 604 | -8.2% (inactive) | 8.2% (inactive) | 95 | -79.6% (inactive) | 131 | -0.575 (inactive) | -1.9e-05 (inactive) | 0.00527 (inactive) | -5.02% (inactive) | -27.4% (inactive)
4 | O=C(c1ccc(Cl)cc1)N(Cc1cccs1)C1CCS(=O)(=O)C1 (centres undefined) | 376 | 0.4% (inactive) | -20.1% (inactive) | 110 | -33.8% (inactive) | 112 | -0.555 (inactive) | -9.2e-05 (inactive) | 0.00385 (inactive) | -5.62% (inactive) | -0.322% (inactive)
5 | CC(=O)Nc1ccn(-c2ccccc2)n1 | 595 | 1.8% (inactive) | -0.5% (inactive) | 108 | -113% (inactive) | 136 | -0.584 (inactive) | -9.6e-06 (inactive) | 0.00818 (inactive) | -39.2% (inactive) | -34.3% (inactive)
6 | COc1cccc(OCc2nc3c4cnn(-c5ccccc5)c4ncn3n2)c1 | 418 | -6.7% (inactive) | -8.8% (inactive) | 104 | -118% (inactive) | 110 | -0.576 (inactive) | 1.4e-05 (inactive) | 0.00593 (inactive) | 8.13% (inactive) | -16.4% (inactive)
7 | O=C(COn1nnc2ccc(C(F)(F)F)cc21)Nc1nnc(-c2ccccc2)o1 | 704 | -3.6% (inactive) | -0.6% (inactive) | 110 | 108% (active) | 80.2 | -0.503 (inactive) | -0.000163 (inactive) | 0.005 (inactive) | 2.7% (inactive) | 10.1% (inactive)
8 | Cc1ccc(C)c(Cn2c(=O)n(CCC(=O)NCc3ccco3)c(=O)c3sccc32)c1 | 506 | -4.5% (inactive) | 3.9% (inactive) | 95.3 | 17.2% (inactive) | 93.3 | -0.572 (inactive) | -5.2e-06 (inactive) | 0.00734 (inactive) | 19.5% (inactive) | 16.1% (inactive)
9 | Cn1cnnc1SCC(=O)Nc1sc2c(c1C#N)CCCCC2 | 564 | -29.4% (inactive) | 2.6% (inactive) | 80.6 | -29.2% (inactive) | 108 | -0.499 (inactive) | 0.000104 (inactive) | 0.00534 (inactive) | -24.5% (inactive) | -31.5% (inactive)
10 | CN(C)CCSc1nnc2sc3ccccc3n12 | 599 | -5% (inactive) | -2.2% (inactive) | 105 | -71.5% (inactive) | 110 | -0.477 (inactive) | -5.9e-05 (inactive) | 0.00534 (inactive) | -0.357% (inactive) | 12.6% (inactive)
11 | N#C/C(C(=O)N1CCOCC1)=C1/SC=C(c2ccccc2)N1c1ccccc1 | 327 | -5.5% (inactive) | 13.8% (inactive) | 96.2 | -118% (inactive) | 118 | -0.277 (inactive) | -3e-05 (inactive) | 0.00553 (inactive) | 12.4% (inactive) | 26.4% (inactive)
12 | O=C(NC1CCCC1)c1c[nH]c2ccc(F)cc2c1=O | 442 | -4% (inactive) | -14.3% (inactive) | 118 | -16% (inactive) | 104 | -0.266 (inactive) | -1.4e-05 (inactive) | 0.00803 (inactive) | -2.78% (inactive) | -20.3% (inactive)
13 | Cc1nc2sc3c(c2c(=O)o1)CCC3 | 619 | 2.1% (inactive) | -0.2% (inactive) | 108 | 0.3% (inactive) | 93.8 | -0.511 (inactive) | -0.000121 (inactive) | 0.00356 (inactive) | 16.2% (inactive) | 22.8% (inactive)
14 | Cc1ccc(CCNC(=O)Cn2cccc2)cc1 | 349 | -4.8% (inactive) | -1.7% (inactive) | 105 | -38.9% (inactive) | 103 | -0.355 (inactive) | -5.5e-05 (inactive) | 0.00566 (inactive) | 12.9% (inactive) | -5.93% (inactive)
15 | CC(NC(=O)CSc1n[nH]c(=O)n1C1CC1)C12CC3CC(CC(C3)C1)C2 (centres undefined) | 563 | -23% (inactive) | -6.1% (inactive) | 101 | -5.1% (inactive) | 110 | -0.378 (inactive) | 8.6e-05 (inactive) | 0.00652 (inactive) | 7.91% (inactive) | 23.3% (inactive)
16 | O=C1CC(N2CCC(C(=O)N3CCCCC3)CC2)C(=O)N1 (centres undefined) | 349 | 4% (inactive) | 10.7% (inactive) | 115 | -37.4% (inactive) | 148 | -0.554 (inactive) | -3.8e-05 (inactive) | 0.00558 (inactive) | 19.9% (inactive) | 16.2% (inactive)
17 | COc1ccc(/C(O)=C2/C(=O)C(=O)N(Cc3cccnc3)C2c2ccncc2)cc1F (centres undefined) | 574 | -7.6% (inactive) | -2.8% (inactive) | 106 | -3.5% (inactive) | 117 | -0.574 (inactive) | -8.3e-05 (inactive) | 0.00672 (inactive) | 8.93% (inactive) | 16.5% (inactive)
18 | COc1ccc(C(CNC(=O)CN2C(=O)NC3(CC(C)CC(C)(C)C3)C2=O)N2CCOCC2)cc1 (centres undefined) | 427 | 8.4% (inactive) | 13.7% (inactive) | 97.7 | -57% (inactive) | 115 | -0.413 (inactive) | 3.8e-05 (inactive) | 0.00559 (inactive) | -2.17% (inactive) | -5.07% (inactive)
19 | COc1nc(OC)nc(N2CCC(C(=O)NC3CCCCCC3)CC2)n1 | 462 | 7.8% (inactive) | 6.7% (inactive) | 87.3 | -6% (inactive) | 110 | -0.469 (inactive) | 6.4e-05 (inactive) | 0.00646 (inactive) | -10% (inactive) | -8.66% (inactive)
